Source: ChEMBL document CHEMBL3526107, “In vivo-formed versus preformed metabolite kinetics of trans-resveratrol-3-sulfate and trans-resveratrol-3-glucuronide” (Drug Metab Dispos, 2012)
Values belong to the compound of their own block, whether it stands above or below them.

Key:
Assay type in all cases: ADME, organism-based
[1] = AUC (0 to infinity) in C57BL/6 mouse at 5 mg/kg administered intraarterially by LC-MS/MS analysis; set-up: time infinity, dose 5 mg/kg, route intra-arterial; conditions: plasma
In short: (§1)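 Carotid-cannulated male C57BL/6 mice, food withheld for the first 10 h, dosed at 5 mg/kg intraarterially in saline; n = 4. Serial plasma samples taken 2.5–600 min are analysed by LC-MS/MS in negative ESI mode after methanol precipitation with acetaminophen as IS. Noncompartmental analysis uses linear trapezoidal AUC, with Cl = Dose/AUC0-inf, Vss = Cl×MRT, and t1/2 = 0.693/k.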

[2] = Tmax in C57BL/6 mouse at 5 mg/kg administered intraarterially by LC-MS/MS analysis; set-up: dose 5 mg/kg, route intra-arterial; conditions: in vivo; in short: as §1
[3] = Terminal half life in C57BL/6 mouse at 5 mg/kg administered intraarterially by LC-MS/MS analysis; set-up: dose 5 mg/kg, route intra-arterial; conditions: in vivo, read-out: beta t1/2; in short: as §1
[4] = Volume of distribution at steady state in C57BL/6 mouse at 5 mg/kg administered intraarterially by LC-MS/MS analysis; set-up: dose 5 mg/kg, route intra-arterial; conditions: in vivo, read-out: Vdss; in short: as §1
[5] = AUC (0 to t) in C57BL/6 mouse at 5 mg/kg administered intraarterially by LC-MS/MS analysis; set-up: dose 5 mg/kg, route intra-arterial; conditions: plasma; in short: as §1
[6] = Cmax in C57BL/6 mouse at 5 mg/kg administered intraarterially by LC-MS/MS analysis; set-up: dose 5 mg/kg, route intra-arterial; conditions: in vivo; in short: as §1
[7] = Clearance in C57BL/6 mouse at 5 mg/kg administered intraarterially by LC-MS/MS analysis; set-up: dose 5 mg/kg, route intra-arterial; conditions: in vivo; in short: as §1
[8] = Cmax in C57BL/6 mouse at 3.5 mg/kg administered intraarterially by LC-MS/MS analysis; set-up: dose 3.5 mg/kg, route intra-arterial; conditions: in vivo
In short: (§2)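 Single 3.5 mg/kg intraarterial bolus in saline via carotid cannula to fasted male C57BL/6 mice; n = 4. Blood (20 µl) is drawn serially over 2.5–600 min and at 24 h. Plasma with ascorbic acid is precipitated with methanol containing acetaminophen IS, then quantified by negative-mode LC-MS/MS. Noncompartmental parameters: trapezoidal AUC, Cl = Dose/AUC0-inf, Vss = Cl×MRT0-inf, t1/2 = 0.693/terminal slope.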

[9] = Clearance in C57BL/6 mouse at 3.5 mg/kg administered intraarterially by LC-MS/MS analysis; set-up: dose 3.5 mg/kg, route intra-arterial; conditions: in vivo; in short: as §2
[10] = Volume of distribution at steady state in C57BL/6 mouse at 3.5 mg/kg administered intraarterially by LC-MS/MS analysis; set-up: dose 3.5 mg/kg, route intra-arterial; conditions: in vivo, read-out: Vdss; in short: as §2
[11] = AUC (0 to infinity) in C57BL/6 mouse at 3.5 mg/kg administered intraarterially by LC-MS/MS analysis; set-up: time infinity, dose 3.5 mg/kg, route intra-arterial; conditions: plasma; in short: as §2
[12] = AUC (0 to t) in C57BL/6 mouse at 3.5 mg/kg administered intraarterially by LC-MS/MS analysis; set-up: dose 3.5 mg/kg, route intra-arterial; conditions: plasma; in short: as §2
[13] = Terminal half life in C57BL/6 mouse at 3.5 mg/kg administered intraarterially by LC-MS/MS analysis; set-up: dose 3.5 mg/kg, route intra-arterial; conditions: in vivo, read-out: beta t1/2; in short: as §2
[14] = Tmax in C57BL/6 mouse at 3.5 mg/kg administered intraarterially by LC-MS/MS analysis; set-up: dose 3.5 mg/kg, route intra-arterial; conditions: in vivo; in short: as §2
[15] = Cmax in C57BL/6 mouse at 15 mg/kg administered intraarterially by LC-MS/MS analysis; set-up: dose 15 mg/kg, route intra-arterial; conditions: in vivo
In short: (§3)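 Male C57BL/6 mice (20–25 g), fasted for the first 10 h of sampling. Single 15 mg/kg bolus in 20% 2-hydroxypropyl-β-cyclodextrin in saline via carotid artery cannula. Serial 20 µl blood draws from 2.5 to 600 min, plus 24 h; n = 5. Plasma is methanol-precipitated (acetaminophen IS) and run on negative-ESI LC-MS/MS. Noncompartmental analysis: linear trapezoidal AUC, Cl = Dose/AUC0-inf, Vss = Cl×MRT, t1/2 = 0.693/k.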

[16] = Terminal half life in C57BL/6 mouse at 15 mg/kg administered intraarterially by LC-MS/MS analysis; set-up: dose 15 mg/kg, route intra-arterial; conditions: in vivo, read-out: beta t1/2; in short: as §3
[17] = AUC (0 to t) in C57BL/6 mouse at 15 mg/kg administered intraarterially by LC-MS/MS analysis; set-up: dose 15 mg/kg, route intra-arterial; conditions: plasma; in short: as §3
[18] = Volume of distribution at steady state in C57BL/6 mouse at 15 mg/kg administered intraarterially by LC-MS/MS analysis; set-up: dose 15 mg/kg, route intra-arterial; conditions: in vivo, read-out: Vdss; in short: as §3
[19] = Tmax in C57BL/6 mouse at 15 mg/kg administered intraarterially by LC-MS/MS analysis; set-up: dose 15 mg/kg, route intra-arterial; conditions: in vivo; in short: as §3
[20] = Clearance in C57BL/6 mouse at 15 mg/kg administered intraarterially by LC-MS/MS analysis; set-up: dose 15 mg/kg, route intra-arterial; conditions: in vivo; in short: as §3
[21] = AUC (0 to infinity) in C57BL/6 mouse at 15 mg/kg administered intraarterially by LC-MS/MS analysis; set-up: time infinity, dose 15 mg/kg, route intra-arterial; conditions: plasma; in short: as §3

- AUC(0-inf) [1]: 4.26 µM·h
- Tmax [2]: 2.5 min
- half-life [3]: 2.13 h
- Vd [4]: 6.37 L/kg
- AUC(0-t) [5]: 4.05 µM·h
- Cmax [6]: 14.8 µM
- clearance [7]: 76.3 mL/min/kg
Structure (SMILES): O=S(=O)(O)Oc1cc(O)cc(/C=C/c2ccc(O)cc2)c1

- Cmax [8]: 27.8 µM
- clearance [9]: 13.8 mL/min/kg
- Vd [10]: 4.55 L/kg
- AUC(0-inf) [11]: 11.8 µM·h
- AUC(0-t) [12]: 10.8 µM·h
- half-life [13]: 4.54 h
- Tmax [14]: 2.5 min
Structure (SMILES): O=C(O)[C@H]1O[C@@H](Oc2cc(O)cc(/C=C/c3ccc(O)cc3)c2)[C@H](O)[C@@H](O)[C@@H]1O

- Cmax [15]: 15.3 µM
- half-life [16]: 3.18 h
- AUC(0-t) [17]: 8.5 µM·h
- Vd [18]: 37.6 L/kg
- Tmax [19]: 2.5 min
- clearance [20]: 119 mL/min/kg
- AUC(0-inf) [21]: 9.85 µM·h
Structure (SMILES): Oc1ccc(/C=C/c2cc(O)cc(O)c2)cc1 [RESVERATROL]
